The source made the active and inactive calls. The rule behind the calls is not given here.
Legend:
[1] = Binding affinity to 5'AAATTT3' sequence of non-cognate DNA by surface plasmon resonance method
In short: (§1)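 SPR at 25 °C in degassed MES buffer (200 mM Na+, 10 mM MES, 1 mM EDTA, surfactant P20, pH 6.25). DNA hairpins were immobilized to about 400 RU, with one flow cell left blank. Ligand (0.1–400 nM) was injected at 20 µL/min for 12.5 min, then dissociated for 20 min. The surface was regenerated with 500 mM NaCl/25 mM NaOH. Global 1:1 kinetic fit; Keq = ka/kd.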

[2] = Binding affinity to 5'ACCGGT3' sequence of non-cognate DNA by surface plasmon resonance method; in short: as §1
[3] = tested on: Nucleic Acid; experiment: Binding affinity to 5'ACGCGT3' sequence of cognate DNA assessed as change in melting temperature by thermal denaturation method; format: nucleic-acid assay
In short: (§2)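 Thermal melting in PO 0 buffer (10 mM sodium phosphate, 1 mM EDTA, pH 6.2). Oligonucleotides were reannealed first (70 °C for 1 min, then cooled to RT). Ramp from 25 to 95 °C at 0.5 °C/min, with Abs260 recorded every 0.5 °C. Tm was taken as the maximum of the first derivative, and ΔTm was the shift on ligand binding.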

[4] = tested on: Nucleic Acid; experiment: Binding affinity to 5'AAATTT3' sequence of non-cognate DNA assessed as change in melting temperature by thermal denaturation method; format: nucleic-acid assay; in short: as §2
[5] = Binding affinity to 5'AAATTT3' sequence of non-cognate DNA assessed as heat change by isothermal titration colorimetry
In short: (§3)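 ITC at 25, 30 and 35 °C. DNA (2 µM in PO 5) was titrated with ligand (0.5 mM in PO 5) in 3 µL injections every 300 s, 50 injections in total. One-site model fit, with a linear fit subtracted to remove non-specific heat. ΔG was taken from SPR Keq as −RT ln Keq.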

[6] = tested on: Nucleic Acid; experiment: Binding affinity to 5'ACCGGT3' sequence of non-cognate DNA assessed as change in melting temperature by thermal denaturation method; format: nucleic-acid assay; in short: as §2
[7] = Binding affinity to 5'ACGCGT3' sequence of cognate DNA by surface plasmon resonance method; in short: as §1
[8] = Binding affinity to 5'ACCGGT3' sequence of non-cognate DNA assessed as heat change by isothermal titration colorimetry; in short: as §3
[9] = Binding affinity to 5'ACGCGT3' sequence of cognate DNA assessed as exothermic enthalpy at 25 to 50 degC by isothermal titration colorimetry
[10] = Binding affinity to 5'ACGTGT3' sequence of cognate DNA at 5 uM by DnaseI footprinting assay
In short: (§4)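 DNA was incubated 30 min with ligand in TN buffer (10 mM Tris, 10 mM NaCl, pH 7). Digestion ran 3 min with DNase I in buffer containing NaCl, MgCl2 and MnCl2, then stopped on dry ice. Products were resolved on a 10% polyacrylamide/7.5 M urea gel and read by autoradiography.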

[11] = Binding affinity to 5'ACGCGT3' sequence of cognate DNA at 0.5 uM by DnaseI footprinting assay; in short: as §4

Row | K [1] | K [2] | ΔTm [3] [°C] | ΔTm [4] [°C] | Activity [5] | ΔTm [6] [°C] | K [7] | Activity [8] | Activity [9] | Activity [10] | Activity [11] | SMILES
1 | 5.3 ×10⁴ /M | 2.2 ×10⁵ /M | 7.8 | 0.9 | inactive | 1.1 | 1.9 ×10⁸ /M | inactive |  |  |  | CN(C)CCNC(=O)c1nc(NC(=O)c2cc(NC(=O)c3nc(NC=O)cn3C)cn2C)cn1C
2 | 5 ×10⁵ /M | 1.1 ×10⁸ /M | > 30 | 9.3 | inactive | 14.1 | 2 ×10¹⁰ /M | inactive | Active |  |  | CN(C)CCNC(=O)c1nc(NC(=O)c2cc(NC(=O)c3nc(NC=O)cn3C)cn2CCOCCOCCn2cc(NC(=O)c3nc(NC=O)cn3C)cc2C(=O)Nc2cn(C)c(C(=O)NCCN(C)C)n2)cn1C
3 |  |  | 3 | 0.1 |  | 0.1 | 7.1 ×10⁶ /M |  |  | Active | Active | CN(C)CCNC(=O)c1nc(NC(=O)c2cc(NC(=O)c3nc(NC(=O)c4cccn4C)cn3C)cn2C)cn1C

— ChEMBL document CHEMBL1152237, “Sequence specific and high affinity recognition of 5'-ACGCGT-3' by rationally designed pyrrole-imidazole H-pin polyamides: thermodynamic and structural studies” (Bioorg Med Chem, 2008)
